Experimental data taken from ChEMBL document CHEMBL1143257, “Structure-activity relationships of novel HIV-1 protease inhibitors containing the 3-amino-2-chlorobenzoyl-allophenylnorstatine structure” (Bioorg Med Chem, 2008).

What was measured:
[1] = system: Human immunodeficiency virus 1; assay: Ratio of EC50 for HIV1 mutant strain 4 to EC50 for wild type HIV1; assay type: functional
Liver [2] = assay: Metabolic stability in dog liver microsomes assessed as compound remaining in presence of NADPH by RP-HPLC; assay type: ADME, Canis lupus familiaris, Microsome
Summary of the method: (§1)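 Test drug at 5 µM incubated with liver microsomes (0.5 mg/ml) plus cofactor (1 mM NADPH or 5 mM UDPGA) at 37 °C for 30 min. Residual drug measured by RP-HPLC. Values are the mean percent remaining of duplicates.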

[3] = Metabolic stability in dog liver microsomes assessed as compound remaining at 5 uM in presence of 0.5 uM ritonavir by RP-HPLC; assay type: ADME, Canis lupus familiaris, Microsome; details: with ritonavir 0.5 uM, read-out: Stability
[4] = Metabolic stability in rat liver microsomes assessed as compound remaining at 5 uM in presence of 0.5 uM ritonavir by RP-HPLC; assay type: ADME, Microsome; details: with ritonavir 0.5 uM, read-out: Stability
[5] = Volume of distribution at steady state in Beagle dog at 15 mg/kg, iv; assay type: ADME, organism-based, Canis lupus familiaris; set-up: dose 15 mg/kg, route intravenous; details: in vivo, read-out: Vdss
[6] = system: Human immunodeficiency virus 1; assay: Ratio of EC50 for HIV1 mutant strain 1 to EC50 for wild type HIV1; assay type: functional
Summary of the method: (§2)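 PhenoSense phenotypic susceptibility assay on multi-drug-resistant clinical HIV-1 protease variant strains, run in parallel with a wild-type reference. EC50 read in µM. Fold change is mutant EC50 divided by wild-type EC50.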

[7] = system: Human immunodeficiency virus 1; assay: Antiviral activity against HIV1 mutant strain 7; assay type: functional, organism-based
Summary of the method: (§3)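 PhenoSense phenotypic assay. Strain 7 protease mutations include T4A, L10I, K20R, L23I, L33F, E35D, M36I, K43T, M46L. EC50 in µM. Fold change is versus the wild-type EC50.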

[8] = system: Human immunodeficiency virus 1; assay: Antiviral activity against wild type HIV1; assay type: functional, organism-based
[9] = system: Human immunodeficiency virus 1; assay: Antiviral activity against HIV1 mutant strain 4; assay type: functional, organism-based
[10] = Plasma clearance in Beagle dog at 15 mg/kg, iv; assay type: ADME, organism-based, Canis lupus familiaris; set-up: dose 15 mg/kg, route intravenous
[11] = Tmax in Beagle dog at 15 mg/kg, po co-administered with 7.5 mg/kg of ritonavir, po; assay type: ADME, organism-based, Canis lupus familiaris; details: in vivo
[12] = Plasma concentration in Beagle dog at 15 mg/kg, po after 12 hrs co-administered with 7.5 mg/kg of ritonavir, po; assay type: ADME, organism-based, Canis lupus familiaris
[13] = system: Human immunodeficiency virus 1; assay: Ratio of EC50 for HIV1 mutant strain 7 to EC50 for wild type HIV1; assay type: functional; summary of the method: as §3
[14] = system: Human immunodeficiency virus 1; assay: Antiviral activity against HIV1 mutant strain 2; assay type: functional, organism-based
Summary of the method: (§4)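 PhenoSense phenotypic assay. Strain 2 protease carries L10I, G16A, K45V, F53L, I54V, K55N, D60E, L63P, A71V, I72K, V77I, V82F, I84V, L90M, I93L. EC50 in µM. Fold change is versus the wild-type EC50.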

[15] = Metabolic stability in rat liver microsomes assessed as compound remaining at 5 uM by RP-HPLC; assay type: ADME, Microsome; details: read-out: Stability; summary of the method: as §1
[16] = Metabolic stability in human liver microsomes assessed as compound remaining at 5 uM in presence of NADPH by RP-HPLC; assay type: ADME, Microsome; details: read-out: Stability; summary of the method: as §1
[17] = system: Human immunodeficiency virus 1; assay: Antiviral activity against HIV1 3B in presence of 50% human serum; assay type: functional, organism-based; details: Human immunodeficiency virus 1, 3B
[18] = Metabolic stability in rat liver microsomes assessed as compound remaining at 5 uM in presence of 2.5 uM ritonavir by RP-HPLC; assay type: ADME, Microsome; details: with ritonavir 2.5 uM, read-out: Stability
[19] = system: Human immunodeficiency virus 1; assay: Antiviral activity against HIV1 mutant strain 1; assay type: functional, organism-based; summary of the method: as §2
[20] = Tmax in Beagle dog at 15 mg/kg, po; assay type: ADME, organism-based, Canis lupus familiaris; set-up: dose 15 mg/kg, route oral; details: in vivo
[21] = system: Human immunodeficiency virus 1; assay: Antiviral activity against HIV1 mutant strain 6; assay type: functional, organism-based
Protease = Protease (Human immunodeficiency virus 1, UniProt Q9YQ12); assay: Inhibition of HIV1 protease
[22] = system: Human immunodeficiency virus 1; assay: Ratio of EC50 for HIV1 mutant strain 5 to EC50 for wild type HIV1; assay type: functional
[23] = Metabolic stability in human liver microsomes assessed as compound remaining at 5 uM in presence of 0.5 uM ritonavir by RP-HPLC; assay type: ADME, Microsome; details: with ritonavir 0.5 uM, read-out: Stability
[24] = system: Human immunodeficiency virus 1; assay: Antiviral activity against multidrug resistant HIV1; assay type: functional, organism-based; summary of the method: as §2
[25] = Metabolic stability in human liver microsomes assessed as compound remaining at 5 uM by RP-HPLC; assay type: ADME, Microsome; details: read-out: Stability; summary of the method: as §1
[26] = system: Human immunodeficiency virus 1; assay: Ratio of EC50 for HIV1 mutant strain 6 to EC50 for wild type HIV1; assay type: functional
Liver [27] = assay: Metabolic stability in dog liver microsomes assessed as compound remaining in presence of UDPGA by RP-HPLC; assay type: ADME, Canis lupus familiaris, Microsome; summary of the method: as §1
[28] = Metabolic stability in human liver microsomes assessed as compound remaining at 5 uM in presence of 2.5 uM ritonavir by RP-HPLC; assay type: ADME, Microsome; details: with ritonavir 2.5 uM, read-out: Stability
[29] = system: Human immunodeficiency virus 1; assay: Antiviral activity against HIV1 3B; assay type: functional, organism-based; details: Human immunodeficiency virus 1, 3B
[30] = system: Human immunodeficiency virus 1; assay: Ratio of EC50 for HIV1 mutant strain 3 to EC50 for wild type HIV1; assay type: functional
[31] = Cmax in Beagle dog at 15 mg/kg, po co-administered with 7.5 mg/kg of ritonavir, po; assay type: ADME, organism-based, Canis lupus familiaris; set-up: dose 15 mg/kg, route oral; details: in vivo
[32] = system: Human immunodeficiency virus 1; assay: Antiviral activity against HIV1 mutant strain 5; assay type: functional, organism-based
[33] = Oral bioavailability in Beagle dog at 15 mg/kg; assay type: ADME, organism-based, Canis lupus familiaris; details: in vivo
[34] = Plasma concentration in Beagle dog at 15 mg/kg, po after 12 hrs; assay type: ADME, organism-based, Canis lupus familiaris; set-up: dose 15 mg/kg, route oral
[35] = AUC in Beagle dog at 15 mg/kg, po co-administered with 7.5 mg/kg of ritonavir, po; assay type: ADME, organism-based, Canis lupus familiaris; details: plasma
[36] = system: Human immunodeficiency virus 1; assay: Antiviral activity against HIV1 mutant strain 3; assay type: functional, organism-based
[37] = Cmax in Beagle dog at 15 mg/kg, po; assay type: ADME, organism-based, Canis lupus familiaris; set-up: dose 15 mg/kg, route oral; details: in vivo
[38] = system: Human immunodeficiency virus 1; assay: Ratio of EC50 for HIV1 mutant strain 2 to EC50 for wild type HIV1; assay type: functional; summary of the method: as §4
[39] = Metabolic stability in human liver microsomes assessed as compound remaining at 5 uM in presence of UDPGA by RP-HPLC; assay type: ADME, Microsome; details: read-out: Stability; summary of the method: as §1
[40] = Metabolic stability in dog liver microsomes assessed as compound remaining at 5 uM by RP-HPLC; assay type: ADME, Canis lupus familiaris, Microsome; details: read-out: Stability; summary of the method: as §1
[41] = Metabolic stability in dog liver microsomes assessed as compound remaining at 5 uM in presence of 2.5 uM ritonavir by RP-HPLC; assay type: ADME, Canis lupus familiaris, Microsome; details: with ritonavir 2.5 uM, read-out: Stability
[42] = AUC in Beagle dog at 15 mg/kg, po; assay type: ADME, organism-based, Canis lupus familiaris; set-up: dose 15 mg/kg, route oral; details: plasma

Protease, sequence (Q9YQ12 whole entry): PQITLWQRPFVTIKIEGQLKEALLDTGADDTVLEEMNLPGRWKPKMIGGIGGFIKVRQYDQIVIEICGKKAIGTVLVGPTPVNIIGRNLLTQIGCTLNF

COc1cccc(C[C@H](NC(=O)c2cccc(N)c2Cl)[C@H](O)C(=O)N2CSC(C)(C)[C@H]2C(=O)NCc2c(C)cccc2C)c1
Ratio EC50 [1]: 4 | Stability (Liver [2]): 47% | remaining at 5 µM [3]: 90% | remaining at 5 µM [4]: 41% | Vd [5]: 1.3 L/kg | Ratio EC50 [6]: 27 | EC50 [7]: 42 nM | EC50 [8]: 5.6 nM | EC50 [9]: 22 nM | clearance [10]: 18.3 mL/min/kg | Tmax [11]: 3 h | concentration at 12 h [12]: 2950 nM | Ratio EC50 [13]: 7 | EC50 [14]: 106 nM | remaining at 5 µM [15]: 21% | remaining at 5 µM [16]: 64% | EC50 [17]: 6 nM | remaining at 5 µM [18]: 55% | EC50 [19]: 150 nM | Tmax [20]: 2 h | EC50 [21]: 96 nM | Ki (Protease): 0.134 nM | Ratio EC50 [22]: 38 | remaining at 5 µM [23]: 93% | IC50 [24]: 22 nM | remaining at 5 µM [25]: 49% | Ratio EC50 [26]: 17 | Stability (Liver [27]): > 95% | remaining at 5 µM [28]: > 95% | EC50 [29]: 4 nM | Ratio EC50 [30]: 22 | Cmax [31]: 5300 nM | EC50 [32]: 214 nM | bioavailability [33]: 71% | concentration at 12 h [34]: 130 nM | AUC [35]: 52.8 µM·h | EC50 [36]: 122 nM | Cmax [37]: 2800 nM | Ratio EC50 [38]: 19 | remaining at 5 µM [39]: > 95% | remaining at 5 µM [40]: 36% | remaining at 5 µM [41]: > 95% | AUC [42]: 15.6 µM·h

Cc1ccccc1CNC(=O)[C@H]1N(C(=O)[C@@H](O)[C@H](Cc2ccccc2)NC(=O)c2cccc(O)c2C)CSC1(C)C
Stability (Liver [2]): 49% | remaining at 5 µM [3]: 92% | remaining at 5 µM [4]: 16% | Vd [5]: 1.6 L/kg | clearance [10]: 15 mL/min/kg | remaining at 5 µM [15]: 12% | remaining at 5 µM [16]: 27% | EC50 [17]: 52 nM | remaining at 5 µM [18]: 31% | Tmax [20]: 0.5 h | Ki (Protease): 0.035 nM | remaining at 5 µM [23]: 56% | remaining at 5 µM [25]: 13% | Stability (Liver [27]): 91% | remaining at 5 µM [28]: 59% | EC50 [29]: 26 nM | bioavailability [33]: 25% | concentration at 12 h [34]: 30 nM | Cmax [37]: 3100 nM | remaining at 5 µM [39]: 55% | remaining at 5 µM [40]: 46% | remaining at 5 µM [41]: 93% | AUC [42]: 6.5 µM·h
